From ChEMBL document CHEMBL5649170, “Sustained microglial depletion with CSF1R inhibitor impairs parenchymal plaque development in an Alzheimer's disease model” (Nat Commun, 2019)
Calls of active or inactive are those of the source. No cut-off for these calls is given here.

Tests used:
[1] = Drug concentration in wildtype mouse plasma at 75 ppm administered as rodent chow starting from 1.5 months and measured after 5 months; assay type: ADME, cell-free; conditions: route po, time 3.5 months
How it was run: (§1)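 WT or 5xFAD mice were fed PLX3397 in AIN-76A chow at 600 ppm or 75 ppm from 1.5 to 5 months of age. Terminal brain and plasma drug concentrations were determined at study end.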

[2] = tested on: Mus musculus; test: Antialzheimer activity in 5XFAD mouse assessed as number of plaques per FOV in somatosensory cortex at 75 ppm administered as rodent chow starting from 1.5 months and measured after 5 months by immunolabeling based confocal microscopic analysis (reference value: 22 to 91); assay type: functional; conditions: route po, time 3.5 months, 2555 h
How it was run: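 5xFAD mice ate AIN-76A chow with 75 ppm PLX3397, or control chow, from 1.5 to 5 months of age. Sections of retrosplenial and somatosensory cortex were stained with Thio-S and immunolabeled for IBA1, then imaged by confocal microscopy. n = 4–5 per group; two-tailed independent t-test; mean ± SEM.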

[3] = Drug concentration in 5XFAD mouse plasma at 600 ppm administered as rodent chow starting from 1.5 months and measured after 5 months; assay type: ADME, cell-free; conditions: route po, time 3.5 months; how it was run: as §1
[4] = tested on: Mus musculus; test: Prevention of P2ry12 gene upregulation in 5XFAD mouse hippocampus at 1200 ppm administered as rodent chow starting from 1.5 months and measured after 7 months by Nanostring analysis; assay type: functional, tissue-based; conditions: route po, time 5.5 months
[5] = target: Serine/threonine-protein kinase D3 (Homo sapiens, UniProt O94806); test: Inhibition of PRKCN (unknown origin)
[6] = AUC (0 to 24 hrs) in 5XFAD mouse brain at 1200 ppm administered as rodent chow for 180 days; assay type: ADME, tissue-based; conditions: route po, time 180 day
[7] = Effect on Spi1 gene expression in wild type mouse cortex at 1200 ppm administered as rodent chow starting from 1.5 months and measured after 7 months by RNA-Seq analysis (reference value: 1.059 to 1.887 RPKM); assay type: functional; conditions: route po, time 5.5 months, 4015 h
[8] = target: Ephrin type-B receptor 3 (Homo sapiens, UniProt P54753); test: Inhibition of EPHB3 (unknown origin)
[9] = Effect on Clec7a gene expression in 5XFAD mouse thalamus at 1200 ppm administered as rodent chow starting from 1.5 months and measured after 7 months by RNA-Seq analysis (reference value: 3.412 to 4.381 RPKM); assay type: functional; conditions: route po, time 5.5 months, 4015 h
How it was run: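 WT and 5xFAD mice were treated with 1200 ppm PLX5622 chow or control chow from 1.5 to 7 months of age. Brains were microdissected into cortex, hippocampus and thalamus, and RNA was extracted from tissue powder. Whole-transcriptome RNA-Seq libraries were sequenced, with n = 4 per group per region (48 samples).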

[10] = Effect on Hexb gene expression in wild type mouse thalamus at 1200 ppm administered as rodent chow starting from 1.5 months and measured after 7 months by RNA-Seq analysis (reference value: 45.201 to 52.726 RPKM); assay type: functional; conditions: route po, time 5.5 months, 4015 h
[11] = Effect on Ctsz gene expression in wild type mouse hippocampus at 1200 ppm administered as rodent chow starting from 1.5 months and measured after 7 months by RNA-Seq analysis (reference value: 13.821 to 22.84 RPKM); assay type: functional; conditions: route po, time 5.5 months, 4015 h
[12] = target: RAC-alpha serine/threonine-protein kinase (Homo sapiens, UniProt P31749); test: Inhibition of AKT1 (unknown origin)
[13] = tested on: Mus musculus; test: Antialzheimer activity in 5XFAD mouse assessed as number of Iba1 positive cells per FOV in […] cortex at 1200 ppm administered as rodent chow starting from 1.5 months to 4 months followed by compound removal and measured after 1 months by immunolabelling based confocal microscopic analysis (reference value: 210 to 529); assay type: functional; conditions: route po, time 2.5 months, 1825 h
How it was run: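 For the repopulation paradigm, 5xFAD mice ate 1200 ppm PLX5622 chow from 1.5 to 4 months of age. Inhibitor chow was then withdrawn, and brains were examined one month later. Sections were stained with Thio-S and immunolabeled for IBA1, then analysed by confocal microscopy in cortical regions.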

[14] = Prevention of Chrm3 gene downregulation in 5XFAD mouse hippocampus assessed as percent change in Reads Per kilo base per Million mapped reads at 1200 ppm administered as rodent chow starting from 1.5 months and measured after 7 months by RNA-Seq analysis (reference value: 46.176 to 86.158 %); assay type: functional; conditions: route po, time 5.5 months, 4015 h
[15] = Drug concentration in 5XFAD mouse brain at 1200 ppm administered as rodent chow for 180 days; assay type: ADME, tissue-based; conditions: route po, time 180 day, read-out: Ct
[16] = tested on: Mus musculus; test: Antialzheimer activity in 5XFAD mouse assessed as reduction in myeloid cell numbers in subiculum at 1200 ppm administered as rodent chow starting from 1.5 months and measured after 7 months by immunolabeling based confocal microscopic analysis relative to control; assay type: functional; design: scale not given: the % may be the effect or the level left; conditions: route po, time 5.5 months, 4015 h
[17] = target: Tyrosine-protein kinase Yes (Homo sapiens, UniProt P07947); test: Inhibition of YES1 (unknown origin)
[18] = target: Fibroblast growth factor receptor 4 (Homo sapiens, UniProt P22455); test: Inhibition of FGFR4 (unknown origin)
[19] = target: ALK tyrosine kinase receptor (Homo sapiens, UniProt Q9UM73); test: Inhibition of ALK (unknown origin)
[20] = Prevention of Rtn4r gene downregulation in 5XFAD mouse hippocampus assessed as percent change in Reads Per kilo base per Million mapped reads at 1200 ppm administered as rodent chow starting from 1.5 months and measured after 7 months by RNA-Seq analysis (reference value: 53.880 to 87.869 %); assay type: functional; conditions: route po, time 5.5 months, 4015 h
[21] = target: Receptor-type tyrosine-protein kinase FLT3 (Homo sapiens, UniProt P36888); test: Inhibition of FLT3 (unknown origin)
[22] = tested on: Mus musculus; test: Prevention of Nell2 gene downregulation in 5XFAD mouse hippocampus at 1200 ppm administered as rodent chow starting from 1.5 months and measured after 7 months by Nanostring analysis; assay type: functional, tissue-based; conditions: route po, time 5.5 months
[23] = tested on: Mus musculus; test: Antialzheimer activity in 5XFAD mouse assessed as average diameter of claudin-5 blood vessels in Thio-S negative thalamus at 1200 ppm administered as rodent chow starting from 1.5 months and measured after 4 months by immunolabeling analysis; assay type: functional; conditions: route po, time 2.5 months, 1825 h
[24] = target: NT-3 growth factor receptor (Homo sapiens, UniProt Q16288); test: Inhibition of NTRK3 (unknown origin)
[25] = target: Serine/threonine-protein kinase PAK 5 (Homo sapiens, UniProt Q9P286); test: Inhibition of PAK7 (unknown origin)
[26] = target: Fibroblast growth factor receptor 1 (Homo sapiens, UniProt P11362); test: Inhibition of FGFR1 (unknown origin)
[27] = Effect on Cst7 gene expression in wild type mouse hippocampus at 1200 ppm administered as rodent chow starting from 1.5 months and measured after 7 months by RNA-Seq analysis (reference value: 0.079 to 0.447 RPKM); assay type: functional; conditions: route po, time 5.5 months, 4015 h
[28] = target: Death-associated protein kinase 1 (Homo sapiens, UniProt P53355); test: Inhibition of DAPK1 (unknown origin)
[29] = target: Ephrin type-A receptor 2 (Homo sapiens, UniProt P29317); test: Inhibition of EPHA2 (unknown origin)
[30] = Effect on Siglech gene expression in 5XFAD mouse cortex at 1200 ppm administered as rodent chow starting from 1.5 months and measured after 7 months by RNA-Seq analysis (reference value: 5.048 to 7.930 RPKM); assay type: functional; conditions: route po, time 5.5 months, 4015 h
[31] = tested on: Mus musculus; test: Prevention of C1qc gene upregulation in 5XFAD mouse hippocampus at 1200 ppm administered as rodent chow starting from 1.5 months and measured after 7 months by Nanostring analysis; assay type: functional, tissue-based; conditions: route po, time 5.5 months

Sequence of Serine/threonine-protein kinase D3 (O94806 whole entry): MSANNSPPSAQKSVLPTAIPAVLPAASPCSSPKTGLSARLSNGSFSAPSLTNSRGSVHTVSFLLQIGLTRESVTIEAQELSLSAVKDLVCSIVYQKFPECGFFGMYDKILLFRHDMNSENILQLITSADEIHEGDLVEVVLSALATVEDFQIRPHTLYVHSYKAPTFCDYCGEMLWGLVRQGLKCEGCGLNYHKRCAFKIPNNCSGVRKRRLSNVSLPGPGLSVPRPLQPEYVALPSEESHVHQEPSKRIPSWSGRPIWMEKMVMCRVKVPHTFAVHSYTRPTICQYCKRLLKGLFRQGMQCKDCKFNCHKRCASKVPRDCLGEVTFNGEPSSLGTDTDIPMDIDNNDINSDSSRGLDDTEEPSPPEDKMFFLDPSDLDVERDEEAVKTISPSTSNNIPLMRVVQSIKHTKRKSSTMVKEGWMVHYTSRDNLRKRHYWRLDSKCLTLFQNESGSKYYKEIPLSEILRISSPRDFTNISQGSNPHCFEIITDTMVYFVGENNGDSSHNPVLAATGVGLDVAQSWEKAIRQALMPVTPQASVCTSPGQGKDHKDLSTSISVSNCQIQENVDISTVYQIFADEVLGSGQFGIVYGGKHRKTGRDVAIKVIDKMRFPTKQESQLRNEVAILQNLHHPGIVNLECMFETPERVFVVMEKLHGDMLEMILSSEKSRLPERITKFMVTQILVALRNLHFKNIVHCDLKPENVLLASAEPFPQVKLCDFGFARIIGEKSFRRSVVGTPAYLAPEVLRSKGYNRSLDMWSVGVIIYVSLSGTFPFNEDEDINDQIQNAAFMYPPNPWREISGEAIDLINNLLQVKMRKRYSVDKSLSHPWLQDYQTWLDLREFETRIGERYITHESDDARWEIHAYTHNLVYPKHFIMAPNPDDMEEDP
Sequence of Fibroblast growth factor receptor 4 (P22455 whole entry): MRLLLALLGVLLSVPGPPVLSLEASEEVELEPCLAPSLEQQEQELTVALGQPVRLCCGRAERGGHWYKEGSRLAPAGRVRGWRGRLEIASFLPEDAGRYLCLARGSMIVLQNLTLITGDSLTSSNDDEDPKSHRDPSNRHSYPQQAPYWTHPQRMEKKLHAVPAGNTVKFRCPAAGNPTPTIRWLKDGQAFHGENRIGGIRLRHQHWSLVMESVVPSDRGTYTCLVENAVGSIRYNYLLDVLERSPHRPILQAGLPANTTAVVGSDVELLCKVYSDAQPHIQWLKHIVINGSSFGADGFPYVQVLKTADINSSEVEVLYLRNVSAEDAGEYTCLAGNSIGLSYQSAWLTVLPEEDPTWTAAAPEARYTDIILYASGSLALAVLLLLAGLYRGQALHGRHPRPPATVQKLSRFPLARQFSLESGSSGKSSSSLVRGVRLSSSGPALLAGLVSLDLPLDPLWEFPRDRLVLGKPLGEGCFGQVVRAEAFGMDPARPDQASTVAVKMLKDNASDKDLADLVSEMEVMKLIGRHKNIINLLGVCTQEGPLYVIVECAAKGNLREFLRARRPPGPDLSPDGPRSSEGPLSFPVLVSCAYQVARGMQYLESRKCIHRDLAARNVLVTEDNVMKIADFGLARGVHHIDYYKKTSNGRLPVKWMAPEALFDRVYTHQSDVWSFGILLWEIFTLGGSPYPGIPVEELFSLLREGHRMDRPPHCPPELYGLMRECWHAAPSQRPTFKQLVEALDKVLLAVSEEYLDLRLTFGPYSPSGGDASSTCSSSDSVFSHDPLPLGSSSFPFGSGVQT
Sequence of Death-associated protein kinase 1 (P53355 whole entry): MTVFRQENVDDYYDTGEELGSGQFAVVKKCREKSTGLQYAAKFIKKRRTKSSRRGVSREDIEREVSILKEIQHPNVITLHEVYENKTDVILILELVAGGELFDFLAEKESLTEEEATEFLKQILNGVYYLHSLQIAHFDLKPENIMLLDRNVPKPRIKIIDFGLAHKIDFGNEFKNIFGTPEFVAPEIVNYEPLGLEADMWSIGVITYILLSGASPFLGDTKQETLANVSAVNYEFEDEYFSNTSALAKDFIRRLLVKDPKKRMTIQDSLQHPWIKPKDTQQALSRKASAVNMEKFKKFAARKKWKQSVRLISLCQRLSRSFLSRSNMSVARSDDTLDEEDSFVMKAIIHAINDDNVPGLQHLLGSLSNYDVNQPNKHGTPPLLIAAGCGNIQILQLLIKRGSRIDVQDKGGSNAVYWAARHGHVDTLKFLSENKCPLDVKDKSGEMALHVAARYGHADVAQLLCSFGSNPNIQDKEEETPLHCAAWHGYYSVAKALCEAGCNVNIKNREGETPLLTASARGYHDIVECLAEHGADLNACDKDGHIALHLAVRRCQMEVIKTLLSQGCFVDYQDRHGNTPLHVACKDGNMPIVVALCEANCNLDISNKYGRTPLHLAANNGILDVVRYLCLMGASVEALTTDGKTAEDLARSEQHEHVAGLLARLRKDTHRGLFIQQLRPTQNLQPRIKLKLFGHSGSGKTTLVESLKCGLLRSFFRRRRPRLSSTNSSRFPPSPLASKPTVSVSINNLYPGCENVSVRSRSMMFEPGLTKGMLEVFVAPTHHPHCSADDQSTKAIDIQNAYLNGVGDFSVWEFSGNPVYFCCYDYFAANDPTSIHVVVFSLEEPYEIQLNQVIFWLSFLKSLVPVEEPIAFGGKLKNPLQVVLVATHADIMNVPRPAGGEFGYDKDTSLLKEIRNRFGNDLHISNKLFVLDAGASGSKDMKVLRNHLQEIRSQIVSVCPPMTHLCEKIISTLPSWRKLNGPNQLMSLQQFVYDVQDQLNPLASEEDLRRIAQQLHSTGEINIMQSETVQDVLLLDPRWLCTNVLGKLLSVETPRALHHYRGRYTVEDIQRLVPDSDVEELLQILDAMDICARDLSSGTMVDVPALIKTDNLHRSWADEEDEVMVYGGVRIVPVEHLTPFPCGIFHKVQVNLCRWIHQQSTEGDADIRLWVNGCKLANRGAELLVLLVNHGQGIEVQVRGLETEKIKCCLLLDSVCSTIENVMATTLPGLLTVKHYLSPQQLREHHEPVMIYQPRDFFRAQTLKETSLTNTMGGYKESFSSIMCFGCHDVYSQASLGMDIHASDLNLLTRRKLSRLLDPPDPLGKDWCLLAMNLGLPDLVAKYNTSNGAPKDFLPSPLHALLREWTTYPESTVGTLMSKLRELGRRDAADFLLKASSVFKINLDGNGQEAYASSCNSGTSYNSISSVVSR
Sequence of ALK tyrosine kinase receptor (Q9UM73 whole entry): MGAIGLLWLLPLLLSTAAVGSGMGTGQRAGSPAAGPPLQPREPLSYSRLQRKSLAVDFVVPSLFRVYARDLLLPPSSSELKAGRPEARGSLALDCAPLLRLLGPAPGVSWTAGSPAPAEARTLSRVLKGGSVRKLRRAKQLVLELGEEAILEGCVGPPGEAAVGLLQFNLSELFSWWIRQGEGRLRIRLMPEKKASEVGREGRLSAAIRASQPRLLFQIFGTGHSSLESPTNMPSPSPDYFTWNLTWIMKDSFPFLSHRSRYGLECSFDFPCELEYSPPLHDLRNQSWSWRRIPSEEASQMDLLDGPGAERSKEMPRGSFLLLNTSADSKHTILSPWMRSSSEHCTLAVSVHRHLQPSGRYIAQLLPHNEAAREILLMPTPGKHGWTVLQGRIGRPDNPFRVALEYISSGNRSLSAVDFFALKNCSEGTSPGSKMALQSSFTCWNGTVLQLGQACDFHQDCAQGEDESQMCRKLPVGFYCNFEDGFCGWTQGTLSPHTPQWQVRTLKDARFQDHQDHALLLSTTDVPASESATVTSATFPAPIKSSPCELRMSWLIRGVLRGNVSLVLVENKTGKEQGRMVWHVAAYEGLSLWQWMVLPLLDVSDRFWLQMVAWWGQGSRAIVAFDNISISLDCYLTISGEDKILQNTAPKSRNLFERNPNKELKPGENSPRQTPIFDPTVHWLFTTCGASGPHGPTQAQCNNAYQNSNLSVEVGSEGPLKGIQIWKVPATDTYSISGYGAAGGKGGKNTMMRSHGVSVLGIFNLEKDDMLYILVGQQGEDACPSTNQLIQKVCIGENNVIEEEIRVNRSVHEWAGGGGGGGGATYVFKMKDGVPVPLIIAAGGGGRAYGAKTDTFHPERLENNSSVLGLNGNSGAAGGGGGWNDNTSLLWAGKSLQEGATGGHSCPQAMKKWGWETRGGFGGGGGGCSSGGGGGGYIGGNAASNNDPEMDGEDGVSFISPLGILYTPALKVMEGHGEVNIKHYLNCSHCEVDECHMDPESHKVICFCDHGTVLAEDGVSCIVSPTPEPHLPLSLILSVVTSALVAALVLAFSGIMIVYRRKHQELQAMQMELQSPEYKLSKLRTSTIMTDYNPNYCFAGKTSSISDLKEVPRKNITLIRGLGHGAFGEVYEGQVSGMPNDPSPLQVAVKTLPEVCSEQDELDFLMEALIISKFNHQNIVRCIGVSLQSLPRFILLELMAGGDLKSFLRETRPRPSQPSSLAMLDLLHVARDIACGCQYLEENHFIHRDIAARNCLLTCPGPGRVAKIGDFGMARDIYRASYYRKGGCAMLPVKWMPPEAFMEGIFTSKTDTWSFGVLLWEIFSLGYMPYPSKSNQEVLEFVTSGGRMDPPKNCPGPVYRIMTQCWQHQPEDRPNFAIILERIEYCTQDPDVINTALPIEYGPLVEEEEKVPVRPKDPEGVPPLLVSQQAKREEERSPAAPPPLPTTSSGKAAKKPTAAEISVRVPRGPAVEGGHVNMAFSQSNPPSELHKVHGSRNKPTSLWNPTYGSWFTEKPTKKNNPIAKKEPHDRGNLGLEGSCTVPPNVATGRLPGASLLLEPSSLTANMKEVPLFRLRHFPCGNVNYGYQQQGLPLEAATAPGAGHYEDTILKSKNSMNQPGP

FC(F)(F)c1ccc(CNc2ccc(Cc3c[nH]c4ncc(Cl)cc34)cn2)cn1 [PEXIDARTINIB] gave a concentration at 2555 h [1] of 12 µM, an Activity [2] of 31 and a concentration at 2555 h [3] of 158 µM.

In the case of COc1ncc(F)cc1CNc1ccc(Cc2c[nH]c3ncc(C)cc23)c(F)n1 [PLX-5622], the Activity [4] is reported as “Active”, the IC50 [5] is reported as greater than 1 µM and the AUC at 4320 h [6] is reported as 57300 ng·h/mL. It also gave an Activity [7] of 0 RPKM, an IC50 [8] greater than 1 µM and an Activity [9] of 0 RPKM. The Activity [10] was 10.895 RPKM, the Activity [11] was 14.33 RPKM and the IC50 [12] was greater than 1 µM. It also gave an Activity [13] of 66, an Activity [14] of 85.99% and a concentration at 4320 h [15] of 2390 ng/mL. The Activity [16] was 77%, the IC50 [17] was greater than 1 µM and the IC50 [18] was greater than 1 µM. It also gave an IC50 [19] greater than 1 µM, an Activity [20] of 95.841% and an IC50 [21] of 0.39 µM. For the same compound, the Activity [22] was “Active”, the Activity [23] was 1.854 um and the IC50 [24] was greater than 1 µM. For the same compound, the IC50 [25] was greater than 1 µM, the IC50 [26] was greater than 1 µM and the Activity [27] was 0 RPKM. The IC50 [28] was greater than 1 µM, the IC50 [29] was greater than 1 µM and the Activity [30] was 0.14 RPKM. The Activity [31] was “Active”.
